These results are taken from ChEMBL document CHEMBL1132214, “Synthesis, mode of action, and biological activities of rebeccamycin bromo derivatives” (J Med Chem, 1999).

SMILES strings stand for the structures. Values after ≈ are worked out from the molar mass of the structure shown.

In assay [1] the test system is CEM-SS. As to the kind of experiment: Selective Index of against HIV -I Lai infected CEM-SS cells. The class given is functional, Homo sapiens. In outline: (§1)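 CEM-SS cells kept at 37 °C, 5% CO2 in RPMI 1640 with 10% decomplemented FBS, infected with HIV-1 Lai. Antiviral IC50 from reverse transcriptase activity of virus particles released into the medium. Cytotoxicity (CC50) measured in parallel. Selectivity index = CC50/IC50.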

Assay [2] deals with P388. As to the kind of experiment: (§2) Ratio of IC50 of p388 and p388CPT5 cell lines. The class given is functional, Mus musculus. In short, it runs like this:
(§3)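 Murine P388 leukaemia cells and camptothecin-resistant P388CPT5 cells were exposed to graded drug concentrations for 96 h at 37 °C. Viability was read by neutral red staining and the 50% growth-inhibitory concentration (IC50) taken for each line. The resistance ratio is IC50(P388CPT5)/IC50(P388).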

Assay [3] deals with P388. The assay can be described thus: In vitro inhibitory concentration against murine P388 leukemia cell proliferation. It counts as functional, cell-based. As to conditions: Mus musculus. In short, it runs like this: (§4)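 Murine P388 leukemia cells, or the camptothecin-resistant P388CPT5 subline, exposed 96 h at 37 °C to a range of drug concentrations. Viability scored by neutral red staining. IC50 taken as the concentration giving 50% growth inhibition.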

Assay [4] deals with CEM-SS. As to the kind of experiment: Compound was tested for anti-HIV activity in HIV -I Lai infected CEM-SS cells. The class given is functional, cell-based. As to conditions: Homo sapiens. In short, it runs like this:
as §1

Assay [5] has as its system CEM-SS. As to the kind of experiment: The cytotoxicity was evaluated in HIV -I Lai infected CEM-SS cells. The following applies: Homo sapiens. The class given is functional. In outline:
as §1

The nature of assay [6]: as §2. It counts as functional. In short, it runs like this:
as §3

The target of assay [7] is T1, DNA topoisomerase 1 (Mus musculus) (UniProt Q04750).
T1 sequence (whole entry): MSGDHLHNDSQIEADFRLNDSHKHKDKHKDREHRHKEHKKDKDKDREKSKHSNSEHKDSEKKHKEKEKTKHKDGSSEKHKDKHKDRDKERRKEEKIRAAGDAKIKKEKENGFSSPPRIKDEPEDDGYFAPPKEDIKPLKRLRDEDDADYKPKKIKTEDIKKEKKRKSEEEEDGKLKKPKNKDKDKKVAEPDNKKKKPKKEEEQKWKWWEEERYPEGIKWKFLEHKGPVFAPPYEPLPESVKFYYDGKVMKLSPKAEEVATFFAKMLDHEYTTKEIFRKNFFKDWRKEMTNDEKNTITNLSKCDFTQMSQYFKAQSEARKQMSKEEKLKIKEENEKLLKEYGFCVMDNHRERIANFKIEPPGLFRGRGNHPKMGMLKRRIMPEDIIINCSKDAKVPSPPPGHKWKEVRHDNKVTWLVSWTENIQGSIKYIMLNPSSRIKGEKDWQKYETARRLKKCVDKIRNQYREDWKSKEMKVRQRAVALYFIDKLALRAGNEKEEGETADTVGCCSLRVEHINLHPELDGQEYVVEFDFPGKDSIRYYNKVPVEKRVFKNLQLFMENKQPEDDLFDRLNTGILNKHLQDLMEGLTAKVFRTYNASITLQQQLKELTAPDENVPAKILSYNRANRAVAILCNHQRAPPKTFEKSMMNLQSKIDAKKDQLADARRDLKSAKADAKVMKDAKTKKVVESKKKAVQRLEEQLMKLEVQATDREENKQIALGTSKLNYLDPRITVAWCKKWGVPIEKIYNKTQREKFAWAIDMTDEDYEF

Assay [8] has as its system P388CPT5. The assay can be described thus: In vitro inhibitory concentration against murine P388CPT5 leukemia cell proliferation. The following applies: Mus musculus. The class given is functional, cell-based. In short, it runs like this: as §4
Assay [9] concerns P388. As to the kind of experiment: Compound was tested for drug bound to cell pellet (P388 leukemia) after centrifugation at 320 nm. It counts as functional, Mus musculus. In short, it runs like this: (§5)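 Exponentially growing P388 cells (1.5 × 10^6 per mL) incubated with drug, usually 100 µM, for 30 min at 37 °C. Excitation 320 nm, emission 400–600 nm. Whole-cell spectrum read before centrifugation. Pellet spectrum read after one HBSS wash and resuspension in drug-free buffer. Intensities expressed relative to free rebeccamycin; fraction change is whole-cell versus free drug.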

The subject of assay [10] is P388. The assay can be described thus: Fraction change in percent is observed. The class given is functional, Mus musculus. In short, it runs like this: as §5
The test system of assay [11] is P388. The assay can be described thus: Compound was tested for drug bound to whole cells (P388 leukemia) before centrifugation at 320 nm. The class given is functional, Mus musculus. In short, it runs like this: as §5
Assay [12] has as its system DNA topoisomerase 1 (Bos taurus). As to the kind of experiment: Compound was tested for anti microbial activity against topoisomerase I.
The subject of assay [13] is Bacillus cereus. As to the kind of experiment: Compound was tested for antimicrobial activity against a gram-positive bacterium Bacillus cereus. The class given is functional. In outline: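 Bacillus cereus ATCC 14579 in Mueller-Hinton broth, pH 7.4, incubated 24 h at 27 °C. Compounds diluted in DMSO over 12 tubes spanning 100 to 0.05 µg/mL. MIC read from the dilution series.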

In [1], `CO[C@H]1[C@H](O)[C@@H](O)[C@H](n2c3ccc(Br)cc3c3c4c(c5c6cc(Br)ccc6[nH]c5c32)C(=O)OC4=O)O[C@@H]1CO` yielded a Selectivity index of 1.9. Moreover, in [2], the Ratio came out at 8.3.

By IC50 is commonly meant the point on the concentration scale where inhibition reaches its midpoint. High values mean a need for much substance, low ones inhibition by little substance. As a reminder, the CC50 is the concentration giving 50% cytotoxicity. A lower CC50 goes with greater toxicity to the cells. `CO[C@H]1[C@H](O)[C@@H](O)[C@H](n2c3ccccc3c3c4c(c5c6ccccc6[nH]c5c32)C(=O)N(C)C4=O)O[C@@H]1CO`: the IC50 in [3] came out at 670 nM; in [4], 4000 nM. This compound also returned a CC50 in assay [5] of 7900 nM. Moreover, the Selectivity index in assay [1] is 2.

As to `CC[C@@]1(O)C(=O)OCc2c1cc1n(c2=O)Cc2cc3ccccc3nc2-1` [CAMPTOTHECIN], the IC50 was found to be 32 nM in assay [3] and 2800 nM in assay [8]. In assay [6], the Ratio is on record as 87.5. Besides, the MIC in [7] is 0.086 µM (≈ 0.03 µg/mL).

The compound `CO[C@H]1[C@H](O)[C@@H](O)[C@H](n2c3ccccc3c3c4c(c5c6ccccc6[nH]c5c32)C(=O)NC4=O)O[C@@H]1CO` returned a Selectivity index in assay [1] of 5.6. The compound also yielded an Activity in assay [9] of 0.33. Further, in assay [10], the Fraction change is -26%. In assay [11], the “Whole-cell fluorescence relative to free drug” value turned out to be 0.38. Besides, the Ratio in assay [2] was greater than 28.

Regarding `CO[C@H]1[C@H](O)[C@@H](O)[C@H](n2c3ccccc3c3c4c(c5c6ccccc6[nH]c5c32)C(=O)OC4=O)O[C@@H]1CO`, the Selectivity index in assay [1] is listed as greater than 1.98 SI. In addition, the Ratio in [2] was greater than 3.1.

On to `CO[C@H]1[C@H](O)[C@@H](O)[C@H](n2c3c(Cl)cccc3c3c4c(c5c6cccc(Cl)c6[nH]c5c32)C(=O)N(C)C4=O)O[C@@H]1CO`, for which, in [4], the IC50 is 4900 nM. Moreover, the midpoint of cytotoxicity in [5], the CC50, lay at 8000 nM. The compound further showed a Selectivity index in assay [1] of 1.6.

For the compound `CO[C@H]1[C@H](O)[C@@H](O)[C@H](n2c3c(Cl)cccc3c3c4c(c5c6cccc(Cl)c6[nH]c5c32)C(=O)NC4=O)O[C@@H]1CO` [REBECCAMYCIN], the Selectivity index in assay [1] is 2 SI. The compound further yielded an Activity in assay [9] of 0.81. Further, the Fraction change in assay [10] is given as 29%. Also, the “Whole-cell fluorescence relative to free drug” value in assay [11] is given as 1.29. The Ratio in assay [2] was 8.5.

In the case of `COC1C(CO)OC(n2c3ccc(Br)cc3c3c4c(c5c6cc(Br)ccc6[nH]c5c32)C(=O)NC4=O)C(O)C1O` (configuration not stated), the IC50 was 260 nM in assay [3], 70 nM in assay [4] and greater than 15000 nM in assay [8]. The MIC turned out to be 0.15 µM (≈ 0.0989 µg/mL) in [12] and 19 µM (≈ 12.5 µg/mL) in [13]. In assay [5], this compound registered a CC50 of 340 nM. Also, in assay [1], the Selectivity index turned out to be 4.8. This compound also gave an Activity in assay [9] of 0.08. Further, the Fraction change in assay [10] was 46%. For the same compound, the “Whole-cell fluorescence relative to free drug” value in assay [11] worked out at 0.15. Moreover, the Ratio in assay [2] is greater than 58.

In the case of `COC1C(CO)OC(n2c3ccc(Br)cc3c3c4c(c5c6cc(Br)ccc6[nH]c5c32)C(=O)N(C)C4=O)C(O)C1O` (configuration not stated), the IC50 is 4900 nM in assay [3], 1170 nM in assay [4] and greater than 15000 nM in assay [8]. Also, the MIC is greater than 15 µM in assay [12] and greater than 74 µM in assay [13]. In [5], it took 1490 nM to reach half-maximal cytotoxicity (CC50). In assay [1], this compound gave a Selectivity index of 1.3. The Activity in [9] was determined as 0.24. The Fraction change in [10] was determined as 13%. In addition, in assay [11], the “Whole-cell fluorescence relative to free drug” value amounted to 0.46. The Ratio in [2] is greater than 3.
